Compounds with a hit are over-represented: about 1.8% of the library has one in this group of screens.
SUMO Mot1 rescue: yeast Mot1-301 growth rescue at high temperature, primary screen, SUMOylation pathway inhibitor project, S. cerevisiae, ATP luminescence, 38.5C. S. cerevisiae Mot1-301 growth rescue; percent above DMSO median, 100 means doubled. growth rescue, % at 18.8 µM. hit rate 1% among 320,000. AID 2716, 2010;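 active means every valid replicate shows activation above 250% relative to neutral control wells; inactive means the rest, any valid replicate at or below 250%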
Efflux pump mplx: inhibitors of Candida efflux pumps in yeast, primary screen, S. cerevisiae, Nile Red, multiplex. inhibition, % at 10 µM. AID 485275, 2010. S. cerevisiae Candida pump triplex. hit rate 0.44% among 330,000;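 active means plate passing quality check with inhibition over a set limit, or well fluorescence over plate mean plus 4 SD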;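 further: Nile Red retained in pooled yeast measured as flow cytometry median fluorescence; higher means more Nile Red kept so more efflux inhibition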
Statin myotox sup: suppressors of statin myotoxicity in C2C12 myotubes, primary screen, cell-based, single point, plate reader; C2C12 myotubes + simvastatin, ATP luminescence, 48 h; scaled: DMSO 0, geranylgeraniol control 100; rescue of ATP level, % at 7.49 µM; hit rate 0.78% among 330,000; AID 602340, 2012;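 active means mean ATP rescue above about 67%, or every replicate alone reaching that limit, limit read from the data, passing the limit was not always enough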;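 further: myotubes were challenged with 10 µM simvastatin during compound exposure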
Cneo AK release: Cryptococcus neoformans cell lysis inducers, primary screen, AK release luminescence, single concentration; C. neoformans lysis, adenylate kinase release luminescence, 4 h; normalised: neutral wells 0, clomiphene wells 100; lysis activity, % at 15 µM; hit rate 0.2% among 360,000; AID 651654, 2012;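 active means mean lysis activity across replicates of at least 80%, whatever share of replicates individually reach that level; inactive means mean lysis activity below 80%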
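Material: C. neoformans cells | Amount: Yeast cell density of 5 × 10^6 cells/mL | Medium: Fresh YPD growth medium | Dosing: Single dose | Times: Static 4 h at 37 °C with compound, 1 h detection | Detection: AK luminescence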
Mot1 SUMO dose: growth restoration of Mot1-301 yeast on galactose, dose response, SUMO pathway inhibitor project, whole organism, S. cerevisiae, ATP luminescence, cherry-picked samples | 2,300 tested, under 10 active | shares compounds with SUMO Mot1 rescue | S. cerevisiae Mot1-301 galactose growth, 24 h; -100 = growth of slx-deleted rescue strain | AID 493004, 2010 | growth activity, percent, % at 42 µM;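 active means Signal drops as the depositor expects, and the fitted half-maximal dose is no more than ten times the top valid tested dose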;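 further: more negative values mean stronger growth rescue toward the control strain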
Numbers stand for hits; - = inactive; . = no result shown; + = active, no number.

SMILES	SUMO Mot1 rescue	Efflux pump mplx	Statin myotox sup	Cneo AK release	Mot1 SUMO dose
Cc1cccc(NC(=O)c2ccccc2O)c1C	-	-	.	.	.
O=C(COC(=O)c1cccc(Br)c1)Nc1ccc2[nH]c(=O)[nH]c2c1	510	-	-	-	-
CCOc1ccccc1C(=O)NCC(=O)NCC(C)(C)N1CCOCC1	-	-	-	-	.
O=C(CSc1nnc(-c2cccs2)n1-c1ccccc1)c1ccc2c(c1)OCCO2	+	-	.	-	-
C=CC[C@H](CC(=O)N(CCO)Cc1ccccc1)C(=O)N[C@H](COC(=O)[C@@H](CC=C)Cc1ccc(F)cc1)Cc1c[nH]c2ccccc12	-	-	-	-	.
CCCCOc1ccc(C(O)C(CN2CCOCC2)c2ccccc2)cc1 (centres undefined)	786.7	-	.	.	-
CCN(CC)CC(=O)Nc1ccc(Oc2ccc(NC(=O)CN(CC)CC)cc2)cc1	371.2	-	.	.	-
Clc1ccccc1C(c1ccccc1)(c1ccccc1)n1ccnc1	662	-	-	-	-
O=C(/C=C/c1cccc([N+](=O)[O-])c1)NCCSCc1ccc(Cl)cc1Cl	368	-	.	.	-
COc1ccc(OCC(=O)Nc2ccc(C)cc2)cc1	859	-	-	.	-
COc1cccc(C2C(C(C)=O)=C(O)C(=O)N2CCc2c[nH]c3ccccc23)c1 (centres undefined)	604	-	.	-	-
Cc1cc(C)nc(SCC(=O)Nc2cc(C)on2)n1	-	-	-	-	.
Cc1cc2oc(C(=O)NC3CCS(=O)(=O)C3)cc(=O)c2cc1C (centres undefined)	.	-	-	-	.
COc1ccc(NC(=O)CSc2ncn[nH]2)c([N+](=O)[O-])c1	-	-	-	-	.
C=CCN1C(=O)/C(=C2/Sc3ccc(OC)cc3N2C)SC1=Nc1ccccc1	+	-	.	.	-
CC(=O)c1ccc(Oc2cc(C)nc(N3CCOCC3)n2)cc1	436	-	.	.	-
CCOC(=O)N1CCN(C(=O)C2CCN(S(=O)(=O)N3CCC4(CC3)OCCO4)CC2)CC1	-	-	-	-	.
COc1ccc(S(=O)(=O)Nc2ccc(NC(C)=O)cc2)cc1OC	+	-	-	-	-
Cc1cc(C(F)(F)F)nc(SCC(=O)Nc2cc(C)on2)n1	+	-	.	-	-
NNC(=O)c1[nH]c2ccccc2c1-c1ccccc1	653	-	-	-	-
CCCS(=O)(=O)N1CCCC(C(=O)NCCc2ccc(OC)c(OC)c2)C1 (centres undefined)	-	-	-	-	.
O=C(NCc1ccco1)/C(=C/c1ccc([N+](=O)[O-])cc1)NC(=O)c1ccco1	-	-	-	-	.
COc1ccc(C)cc1NC(=O)Cn1c(=O)oc2ccccc21	486.3	-	-	-	-
COc1ccc(NC(=O)Nc2ccc3c(c2)C(=O)N([C@@H](C)CO)C[C@H](C)[C@@H](CN(C)Cc2ccccc2)OCCCC[C@H](C)O3)cc1	.	.	.	-	.
CCCc1cc(=O)oc2cc(C)cc(OCC(=O)NCCCN3CCOCC3)c12	-	-	-	-	.
SMILES	SUMO Mot1 rescue	Efflux pump mplx	Statin myotox sup	Cneo AK release	Mot1 SUMO dose
CCc1ccc(CNCc2cccs2)cc1	-	-	.	.	.
COc1ccccc1C(c1c(N)n(C)c(=O)n(C)c1=O)C(C)[N+](=O)[O-] (centres undefined)	-	-	.	-	.
CCOC(=O)c1c(N)sc2c1CCN(CCc1ccccc1)C2	-	-	-	-	.
Cn1c(-c2ccco2)n[nH]c1=S	-	-	.	.	.
O=C(Nc1cc2c3c(c1)CC(=O)N3CCC2)c1cccc(F)c1	-	-	.	-	.
Cc1ccc(-c2nc3c(=O)n(C)c4ccccc4c3o2)cc1	-	-	-	-	.
COc1ccc(S(=O)(=O)NC(C)C(=O)NCc2ccccn2)cc1OC (centres undefined)	-	-	-	-	.
CCOc1ccccc1CSc1nc2ccccc2[nH]1	-	-	.	.	.
S=c1[nH]nc(-c2ccccn2)n1/N=C/c1ccccc1	368.9	-	.	.	-
O=C(Nc1ccccc1)N1CCN(CCc2ccccc2)CC1	392	-	-	-	-
COc1ccc(-c2cc(C(F)(F)F)n3ncc(C(=O)O)c3n2)cc1OC	367	-	-	.	-
O=C(NNC(=O)c1ccc(-n2cncn2)c([N+](=O)[O-])c1)c1cccc(Cl)c1	-	-	.	.	.
CC(=O)Nc1ccc(C(=O)OCC(=O)NCc2ccccc2)cc1	-	-	.	.	.
CO[C@H]1CC[C@@H]2CCN(C)C(=O)[C@H](C)[C@@H](OC)CN(C)C(=O)c3cccc(C#N)c3OC[C@H]1O2	.	.	-	-	.
Cc1oc(-c2ccccc2)nc1CSc1nc2c(c(=O)[nH]1)CCC2	-	-	-	-	.
Cc1cc(C)cc(OCC(=O)N/N=C\c2cn(C)nc2C)c1	-	-	.	-	.
Cc1cc(F)ccc1NC(=O)CCc1c(C)nn(-c2ccc(N3CCCCC3)nn2)c1C	-	-	-	-	.
COCC(=O)Nc1ccc2c(c1)C(=O)N(C)C[C@H](OC)[C@H](C)CN(Cc1cncnc1)[C@H](C)CO2	.	.	-	-	.
CC(C)n1c(CN(C)c2ccccc2)nc2ccccc21	875.1	-	-	-	-
CN1C(=O)c2ccccc2C(C(=O)O)C1c1cccc(Cl)c1 (centres undefined)	-	-	.	.	.
CN(C)c1ccc(NC(=O)CN2C(=O)c3ccccc3C2=O)cc1	-	-	-	-	.
CO/N=C/c1ccc(Oc2ccc(C)cc2)nc1	494.6	-	-	-	-
COC(=O)c1cccc(NC(=O)CN(c2ccc3c(c2)OCO3)S(C)(=O)=O)c1C	+	-	.	.	-
CC(=O)Nc1cccc(C(=O)OCC(=O)NCc2ccc(F)cc2)c1	453.4	-	-	-	-
CCCCn1c(N)c(N(CC(C)C)C(=O)CSCC(=O)Nc2cccc(C)c2)c(=O)[nH]c1=O	366.3	-	-	-	-
Cn1cnc2c1c(=O)n(Cc1ccc(Cl)cc1Cl)c(=O)n2C	-	-	-	-	.
COc1cc(C(C2=C(O)CC(C)(C)CC2=O)C2C(=O)CC(C)(C)CC2=O)cc(OC)c1OC (centres undefined)	658	-	.	.	-
COC(=O)c1c(C)oc2ccc(N(C(C)=O)S(=O)(=O)c3ccccc3)cc12	-	-	-	-	.
CC(C)Oc1ccc(C2CC(=O)N(Nc3ccc([N+](=O)[O-])cc3[N+](=O)[O-])C2=O)cc1 (centres undefined)	-	-	.	.	.

Compound activity as filed in PubChem BioAssay.
